Bioassay records from PubChem BioAssay.
RGS4 inh – human RGS4 inhibition | P49798 | HEK293 M3R/RGS4 inducible, Fluo-4 calcium flux; hits give high values; triggered by carbachol at its EC20 | B-score at 10 µM | 0.45% of 310,000 active | AID 463165;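 active = B-score, a plate-corrected calcium signal, over three deviations above library mean, with baseline fluorescence within five deviations of library mean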;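 also: RGS4 expression induced by doxycycline in cells with stable M3 receptor; B-score is computed from the integrated fluorescence ratio over baseline after carbachol; higher B-score means a larger calcium signal and so more RGS4 inhibition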
Target sequence (P49798 whole entry, looked up): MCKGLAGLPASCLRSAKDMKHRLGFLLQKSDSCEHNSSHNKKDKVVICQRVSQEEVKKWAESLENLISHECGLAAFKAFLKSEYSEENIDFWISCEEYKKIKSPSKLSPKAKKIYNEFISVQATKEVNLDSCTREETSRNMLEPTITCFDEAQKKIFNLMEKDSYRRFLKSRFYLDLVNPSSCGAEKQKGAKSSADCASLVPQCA
RGS4 pot – RGS4 potentiation or activation | HEK293 M3R/inducible RGS4, carbachol calcium flux Fluo4; hits give low values | B-score at 10 µM | 0.92% of 310,000 active;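 active = B-score of the integrated calcium signal more than 4 SD below the library mean, with starting fluorescence not abnormally high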;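 also: negative B-score means reduced calcium response which marks RGS4 activation or potentiation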
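System: HEK293 FlpIn-TREx cells, stable M3R, doxycycline-inducible RGS4. Timing: overnight RGS4 induction, 30 min dye load 37 °C, 20 min compound RT. Also added: carbachol, ECmax concentration. Measured by: Fluo4 fluorescence kinetic imaging of calcium. Evaluation: integrated calcium ratio converted to B score.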
MrgX1 antag – human MrgX1 receptor antagonism, primary screen; Q96LB2; AID 588676; B-score at 10 µM; 1.3% of 310,000 active; MRGX1-HEK293 calcium flux, Fluo-4, BAM8-22 antagonism; hits give low values;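 active = calcium-response B-score plate-corrected more than 3 library SD below zero, starting fluorescence within 5 deviations, no agonist response on first addition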;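 also: peak minus trough fluorescence over baseline after final BAM8-22 challenge near maximal dose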
Target sequence (Q96LB2 whole entry, looked up): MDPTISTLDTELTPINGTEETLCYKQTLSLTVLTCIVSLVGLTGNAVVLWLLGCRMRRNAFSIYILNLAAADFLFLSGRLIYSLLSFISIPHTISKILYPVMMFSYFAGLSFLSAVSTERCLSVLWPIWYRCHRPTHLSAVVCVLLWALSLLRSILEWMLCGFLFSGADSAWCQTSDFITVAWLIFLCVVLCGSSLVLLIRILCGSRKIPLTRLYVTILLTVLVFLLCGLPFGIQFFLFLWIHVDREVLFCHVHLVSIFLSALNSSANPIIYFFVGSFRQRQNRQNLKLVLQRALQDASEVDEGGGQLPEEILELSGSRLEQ
MrgX1 PAM – human MrgX1 positive allosteric modulation, primary screen. Q96LB2. MrgX1-HEK293, Fluo-4 calcium flux, FDSS; hits give high values. B-score at 10 µM. 0.63% of 310,000 active. AID 588675;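 active = plate-corrected calcium response at least 3 library SD above typical, normal starting fluorescence, not activating the receptor alone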;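 also: compound read alongside a low EC10 to EC30 dose of BAM8-22 agonist; peak minus trough fluorescence over baseline measured at the second addition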
MrgX1 agonist – activates human MrgX1 receptor signaling; MrgX1-HEK293 cells, Fluo-4 calcium fluorescence, agonist mode; hits give high values; AID 588627; 0.44% of 310,000 active; B-score at 10 µM;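 active = calcium response B-score plate-corrected fluorescence ratio at least 3 library SD, with starting fluorescence B-score inside 5 SD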
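times = overnight plating, then 30 min 37 °C plus 30 min room-temperature dye loading | assay system = stable human MrgX1 HEK293 cell line | input = fifteen thousand cells per well | signal = kinetic calcium dye fluorescence, Fluo-4 NW | dosing = compound delivered in addition one of three | read-out = B-scored fluorescence response ratio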
MrgX1 ant reconf – human MrgX1 receptor antagonism, re-confirmation screen; AID 602420; remaining BAM8-22 calcium response % of control (hits give low values), % at 10 µM; shares compounds with MrgX1 antag; 19% of 2,300 active; MrgX1-HEK293, BAM8-22 calcium flux, Fluo-4; hits give low values;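 active = remaining agonist calcium response no higher than 100% minus 3 SD of agonist-only control wells, with starting fluorescence near control levels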;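 also: agonist BAM8-22 given at a near maximal EC90 to ECmax level; peak minus minimum fluorescence divided by baseline after agonist addition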
HEK293 Ca flux – counter-screen for MrgX1 antagonists: effect in parental HEK293 cells | 2% of 4,000 active | shares compounds with MrgX1 antag | fluorescence ratio F(max-min)/F0 at 10 µM | Fluo-4 calcium fluorescence, FDSS;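 active = duplicate-averaged calcium fluorescence ratio at least three times the standard deviation of buffer wells, a nonspecific response in parental cells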
HEK293 Ca counter – MrgX1 allosteric activator counter-screen hit in parental HEK293 cells | shares compounds with MrgX1 antag | parental HEK293 calcium flux, Fluo-4 fluorescence ratio; hits give high values | fluorescence ratio F(max-min)/F0 at 10 µM | 0.4% of 4,000 active | AID 624114;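 active = calcium fluorescence ratio, averaged over duplicates, at least 3 SD of the buffer-well ratio, meaning a nonspecific response in receptor-free cells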;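 also: untransfected parental HEK293 lacking MrgX1 used as counterscreen for MrgX1 allosteric activators; fluorescence change taken during the second addition on a kinetic imager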
HEK293 Ca cntr2 – activity in parental HEK293 cells lacking MrgX1 receptor | shares compounds with MrgX1 antag | Fluo-4 calcium fluorescence (FDSS); hits give high values | fluorescence ratio F(max-min)/F0 at 10 µM | 8.7% of 4,000 active | AID 624115;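 active = calcium fluorescence ratio at least three times the spread of buffer wells, meaning a non-specific response in parental cells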
Hits are given with their value; n = inactive; x = not tested or not shown. A selection: hits, their analogues and other compounds. The true share with any hit is near 3.5%.

SMILES | RGS4 inh | RGS4 pot | MrgX1 antag | MrgX1 PAM | MrgX1 agonist | MrgX1 ant reconf | HEK293 Ca flux | HEK293 Ca counter | HEK293 Ca cntr2
Cc1cc(C)n(-c2nnc(C)n2N)n1 | n | n | -5.9 | n | n | 85% | n | n | n
CCN(CC)c1ccc(N=Cc2ccc(N(CC)CC)cc2O)cc1 | n | n | -8.2 | n | n | n | 0.24 | n | 46
O=C(O)C(NS(=O)(=O)c1ccc(F)cc1)c1ccccc1 (stereo not drawn) | n | n | n | n | n | x | x | x | x
CCc1ccc(N2CC(C(=O)Nc3nccs3)CC2=O)cc1 (stereo not drawn) | n | n | -5 | n | n | n | n | n | n
CCOc1ccc2oc(=O)cc(CN3CCOCC3)c2c1 | n | n | -7.3 | n | n | n | n | n | n
O=C(c1ccc(Br)o1)N1CCN(c2ncccn2)CC1 | n | n | n | n | n | x | x | x | x
CN1CCN(Cc2nc3ccccc3c(=O)n2CC#N)CC1 | n | n | -5.6 | n | n | n | n | n | n
CN(C)CCCC(C)(O)C(Cc1ccccc1)c1ccccc1 (stereo not drawn) | n | n | -6.5 | n | n | n | n | n | n
CCN(CC)S(=O)(=O)c1ccc(C(=O)N2CCN=C2SCc2cccnc2)cc1 | n | n | n | n | n | x | x | x | x
COc1ccc(-n2c(SCC(=O)NCC3CCCO3)nc3c([nH]c4ccccc43)c2=O)cc1 (stereo not drawn) | n | n | n | n | n | x | x | x | x
CCCCC(=O)Nc1ccc(C(=O)N(CC)c2ccccc2C)cc1 | n | n | -7 | n | n | n | n | n | n
Cc1ccc(C)c(OCCC(=O)OCC(=O)NC2CCS(=O)(=O)C2)c1 (stereo not drawn) | n | n | -5.5 | n | n | n | n | n | n
CCOc1ccc(N(CC(=O)NC2CCCCC2)S(=O)(=O)c2c(C)noc2C)cc1 | n | n | n | n | n | x | x | x | x
COc1cc(/C=C/c2nc3ccccc3s2)cc(OC)c1O | n | n | -5.7 | n | n | n | n | n | n
CCOC(=O)c1cnc(SC)nc1Oc1cccc(NS(=O)(=O)c2ccc(Cl)cc2)c1 | n | n | -8.7 | n | n | 73% | n | n | n
CC(C(=O)Nc1ccc2c(c1)OCCO2)N1Cc2ccccc2C1=O (stereo not drawn) | n | n | n | n | n | x | x | x | x
Cc1nnc(SCC(=O)NC(=O)NC(C)C)s1 | n | n | n | n | n | x | x | x | x
COC(=O)[C@H](C)[C@@H]1C[C@@]1(C)[C@@H](NC(=O)OCc1ccccc1)c1ccccc1 | n | n | -5.45 | n | n | 75.3% | n | n | n
CCCn1c(CCc2ccccc2)n[nH]c1=S | n | n | -7.5 | n | n | n | n | n | n
CCn1nc(C)c(CN2CCc3c([nH]c4ccccc34)C2c2ccc(F)c(OC)c2)c1C (stereo not drawn) | n | n | n | n | n | x | x | x | x
NC(=O)[C@H]1CC2(CC(c3cccc(NC(=O)COc4ccc(Cl)cc4)c3)=NO2)CN1C(=O)Cc1ccc([N+](=O)[O-])cc1 (stereo partly drawn) | n | n | n | n | n | x | x | x | x
Cc1cc(C)c2sc(N(CCCN(C)C)C(=O)c3ccc(S(=O)(=O)N4CCCc5ccccc54)cc3)nc2c1 | n | n | n | n | n | x | x | x | x
Cc1ccc(N(C(=O)c2cccs2)C2C=CS(=O)(=O)C2)cc1 (stereo not drawn) | n | n | n | n | n | x | x | x | x
Cc1ccc(C(=O)c2c[nH]c3c(F)cc(F)cc3c2=O)cc1 | n | n | -6.78 | n | n | n | n | n | n
CCc1c(C)nc2ncnn2c1N1CCN(S(=O)(=O)c2ccc(OC)cc2)CC1 | n | n | n | n | n | x | x | x | x
SMILES | RGS4 inh | RGS4 pot | MrgX1 antag | MrgX1 PAM | MrgX1 agonist | MrgX1 ant reconf | HEK293 Ca flux | HEK293 Ca counter | HEK293 Ca cntr2
O=C(Nc1ccc(S(=O)(=O)Nc2ccccc2)cc1)c1ccc(CN2CCOCC2)cc1 | n | n | -4.55 | n | n | 78.9% | n | n | n
Oc1ccc(-c2nc3c4c(ncn3n2)-c2ccccc2CC42CCCC2)cc1 | n | n | n | n | n | x | x | x | x
O=C(NC1CCS(=O)(=O)C1)C12CC3CC(CC(C3)C1)C2 (stereo not drawn) | n | n | -9.39 | n | n | n | n | n | n
CNS(=O)(=O)c1cccc(C(=O)OCC(=O)N2CCCC2)c1 | n | n | n | n | n | x | x | x | x
O=[N+]([O-])c1ccc(-c2ccc(/C=N/Nc3nc(N4CCCCC4)nc(N4CCCCC4)n3)o2)cc1 | n | n | x | x | x | x | x | x | x
Fc1ccc(COc2ccccc2C(=S)N2CCCC2)cc1 | n | n | -5.4 | n | n | n | n | n | n
O=C(NC1CCCCCC1)c1cc(=O)[nH]c2ccc(S(=O)(=O)N3CCOCC3)cc12 | n | n | n | n | n | x | x | x | x
O=C(O)Cn1cc(C(=O)c2ccco2)c2ccccc21 | n | n | -7.94 | n | n | n | n | n | n
Cn1cnnc1SCCC(=O)Nc1ccc(Cl)cc1 | n | n | -5.8 | n | n | n | n | n | n
COc1cc(NS(C)(=O)=O)ccc1Nc1c2ccccc2nc2ccccc12 | x | x | -6.7 | n | n | n | n | n | n
COc1cc(C(=O)c2c(C)c(CCC#N)n3ccccc23)cc(OC)c1OC | n | n | n | n | n | x | x | x | x
Cc1cc(C)n2ncc(C(=O)Nc3ccc4c(c3)OCO4)c2n1 | n | n | n | n | n | x | x | x | x
Nc1ccc2c3c(cccc13)CC2 | n | n | -7.5 | n | n | 85% | n | n | n
O=C(c1cccs1)N1CCC(c2ccccc2)C1 (stereo not drawn) | n | n | n | n | n | x | x | x | x
COc1ccc(NC(=O)CN(Cc2ccccc2)S(C)(=O)=O)c(OC)c1 | n | n | n | n | n | x | x | x | x
CCc1ccc(-c2cc(C(=O)NCc3ccccn3)c3ccccc3n2)cc1 | n | n | -5.3 | n | n | 77% | n | n | n
CN1CCN(C2=Nc3cc(F)ccc3Cc3ccccc32)CC1 | n | n | n | n | n | x | x | x | x
CCOC(=O)N1CCC(NC(=O)CN(C)S(=O)(=O)c2cc3c(cc2Cl)NC(=O)CO3)CC1 | n | n | -5.2 | n | n | n | n | n | n
CCN(CC)S(=O)(=O)c1ccc(OC)c(NC(=O)c2ccc3c(c2)OCO3)c1 | n | n | -7.6 | n | n | n | n | n | n
COc1cc(/C=C2/C(C)=C(C#N)c3nc(N)c(C#N)c(C)c32)ccc1OCC(=O)O | n | n | n | n | n | x | x | x | x
